Values belong to the compound of their own block, whether it stands above or below them.
Legend:
BRD4(1) [1] = molecular target: T1, BRD4(1) (Homo sapiens, UniProt O60885); test: Thermal shift assay; type: binding
BRD4(1) [2] = molecular target: T1, BRD4(1); test: Alphascreen assay against BRD4; type: biochemical
c-Myc [3] = test: qRT-PCR of c-Myc mRNA in MV4-11; type: cell-based, human; conditions: MV4-11, 48 h, 1 μM, 5 μM and 10 μM vs control
Outline: (§1)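 Log-phase cells seeded at 5000 per well, grown 12 h, then given a range of test compound concentrations for 48 h, in triplicate wells. RNA extracted with TRIzol; reverse transcription with iScript (25 °C 5 min, 42 °C 30 min, 85 °C 5 min). EvaGreen qPCR used gene-specific primers. Expression by 2−ΔΔCt, normalised to GAPDH; one-way ANOVA with Tukey's test.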

c-Myc [4] = test: Western blotting of c-Myc in MV4-11; type: cell-based, human; conditions: MV4-11, 48 h, Western blot
Outline: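 MV4-11 cells treated 48 h with several compound concentrations, then lysed 30 min on ice in RIPA with PMSF and cleared at 12,000 r/min, 4 °C. Protein quantified by BCA, run on 8% SDS-PAGE, blotted to PVDF and blocked in 5% milk/TBST. Probed with anti-c-Myc (1:1000, 4 °C overnight) and HRP anti-rabbit (1:50000, 1 h), then ECL. Densitometry relative to GAPDH; ANOVA/Tukey.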

MV4-11 cells [5] = test: Cell cycle analysis by flow cytometry; type: cell-based, human; conditions: MV4-11, 48 h
Outline: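 Cells seeded at 5 × 10^3 per well, grown 12 h, then exposed to graded test compound concentrations or DMSO for 48 h at 37 °C. Fixed overnight in 70% ethanol at 4 °C. RNase A (about 50 μg/mL final) at 37 °C for 30 min, then PI (about 65 μg/mL final) on ice in the dark for 30 min. Flow cytometry within 1 h; one-way ANOVA with Tukey's test.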

MV4-11 cells [6] = test: Apoptosis analysis by flow cytometry; type: cell-based, human; conditions: MV4-11, 1 μM, 5 μM and 10 μM vs control
Outline: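 Harvested cells washed in cold PBS and resuspended at 10^6/mL in 1× Annexin binding buffer. Stained with Alexa Fluor 488 Annexin V plus propidium iodide (100 μg/mL working solution) for 15 min at room temperature in the dark, then analysed by flow cytometry. Groups compared by one-way ANOVA with Tukey's test.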

CDK6 = test: qRT-PCR of CDK6 mRNA in MV4-11; type: cell-based, human; conditions: MV4-11, 48 h, 1 μM, 5 μM and 10 μM vs control
Outline: as §1

Compound: CCc1noc2cc(OC)c(NS(=O)(=O)CC)cc12 [Compound 11a, N-(3-Ethyl-6-methoxybenzo[d]isoxazol-5-yl)ethanesulfonamide]
binding activity to BRD4 (TSA), in words (BRD4(1) [1]): moderate binding activity

Compound: CCc1noc2cc(OC)c(NS(=O)(=O)c3ccccc3)cc12 [Compound 11d, N-(3-Ethyl-6-methoxybenzo[d]isoxazol-5-yl)benzenesulfonamide]
binding activity to BRD4 (TSA), in words (BRD4(1) [1]): moderate activity

Compound: CCc1noc2cc(OC)c(NS(=O)(=O)c3ccccc3OC)cc12 [Compound 11h, N-(3-Ethyl-6-methoxybenzo[d]isoxazol-5-yl)-2-methoxybenzenesulfonamide]
IC50 (BRD4(1) [2]): 94 nM

Compound: CCc1noc2cc(OC)c(NS(=O)(=O)c3ccc(OC)cc3)cc12 [Compound 11r, N-(3-Ethyl-6-methoxybenzo[d]isoxazol-5-yl)-4-methoxybenzenesulfonamide]
mRNA expression of c-Myc (c-Myc [3]): decreased significantly | c-Myc expression at the protein level (c-Myc [4]): remarkable dose-dependent decrease | cell cycle arrest, in words (MV4-11 cells [5]): induce cell cycle arrest in G0/G1 phase in a dose-dependent manner | apoptosis rate, in words (MV4-11 cells [6]): significantly increased | mRNA expression of CDK6 (CDK6): decreased significantly

Further lines, results first:

binding activity to BRD4 (TSA), in words (BRD4(1) [1]): good binding activities
Compound: CCc1noc2cc(OC)c(NS(=O)(=O)c3cccs3)cc12 [Compound 11y, N-(3-Ethyl-6-methoxybenzo[d]isoxazol-5-yl)thiophene-2-sulfonamide]

binding activity to BRD4 (TSA), in words (BRD4(1) [1]): good binding activities
Compound: CCc1noc2cc(OC)c(NS(=O)(=O)c3cccnc3)cc12 [Compound 11z, N-(3-Ethyl-6-methoxybenzo[d]isoxazol-5-yl)pyridine-3-sulfonamide]
